The text below walks through data of ChEMBL document CHEMBL1671655, “Anidulafungin is fungicidal and exerts a variety of postantifungal effects against Candida albicans, C. glabrata, C. parapsilosis, and C. krusei isolates” (2009).

≈ marks a conversion by molar mass, not a printed value. Calls of active or inactive are those of the source. The calls are words filed in the database; no cut-off is given here. Starred links: 1 amine or outer side, 2 acyl side, 3 side chain; linkers in the order of their positions; H or OH if unused. Positions of bridges follow the written chain, without caps; N, C: chain ends. Non-standard residues stand in square brackets, D forms with d. Residues, ends and D or L forms follow the SMILES beside them. *: point of attachment. pTerphenylCO(4''-OnC5H11) = CCCCCOc1ccc(-c2ccc(-c3ccc(C(=O)*)cc3)cc2)cc1; Orn(4R-OH,5R-OH) = O=C([C@H](C[C@@H](O)[C@@H](O)N[*:3])N[*:1])[*:2]; hTyr(3S-OH,4S-OH) = N[C@H](C(=O)O)[C@H](O)[C@@H](O)c1ccc(O)cc1; Pro(3S-OH,4S-Me) = C[C@H]1CN[C@H](C(=O)O)[C@H]1O; Hyp = O=C(O)[C@@H]1C[C@@H](O)CN1

Assay [1] has as its system Candida albicans. Nature of the assay: Fungicidal activity against Candida albicans isolate 2 assessed as log reduction in bacterial count at MIC after 48 hrs by time-kill analysis. The following applies: isolate 2, 48 h. It is filed as functional. The procedure, abridged: (§1)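 Isolates subcultured twice on SDA, suspended to 0.5 McFarland, giving ~1 x 10^5 to 5 x 10^5 CFU/ml in MOPS-buffered RPMI 1640 (pH 7.0) with or without drug at multiples of MIC (MIC by CLSI M27-A3). Tubes shaken at 35°C with continuous drug. Sampled at 0–48 h, diluted 10-fold and plated on SDA; CFU counted after 48 h at 35°C. Run twice per isolate; means.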

Assay [2] deals with Nakaseomyces glabratus. Nature of the assay: Fungicidal activity against Candida glabrata isolate 1 assessed as log reduction in bacterial count at 16 times MIC after 48 hrs by time-kill analysis. The assay is classed as functional. The following applies: isolate 1, 48 h. The procedure, abridged:
as §1

Assay [3] has as its system Nakaseomyces glabratus. Description: Fungicidal activity against Candida glabrata isolate 3 assessed as log reduction in bacterial count at 4 times MIC after 48 hrs by time-kill analysis. The assay is classed as functional. The following applies: isolate 3, 48 h. The procedure, abridged: as §1
The subject of assay [4] is Candida parapsilosis. Nature of the assay: Fungicidal activity against Candida parapsilosis isolate 1 assessed as log reduction in bacterial count at MIC after drug exposure for 1 hr followed by washout measured after 48 hrs in the absence of drug by PAFE study. The assay is classed as functional. The following applies: Lodderomyces parapsilosis. The gist of the method: (§2)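 Inoculum about 1 x 10^5 to 5 x 10^5 CFU/ml in RPMI 1640 (MOPS, pH 7.0) with drug, shaken at 35°C for 1 h. Cells were then washed and centrifuged at 1,400 x g for 10 min (3 cycles) and resuspended in warm drug-free RPMI. Samples plated on SDA at 0, 2, 4, 8, 12, 24 and 48 h; CFU counted after 48 h at 35°C. Run twice per isolate; means.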

In assay [5] the test system is Candida parapsilosis. Description: Fungicidal activity against Candida parapsilosis isolate S assessed as log reduction in bacterial count at 4 times MIC after drug exposure for 1 hr followed by washout measured after 48 hrs in the absence of drug by PAFE study. The following applies: Lodderomyces parapsilosis. It is filed as functional. The procedure, abridged:
as §2

Assay [6] has as its system Candida albicans. Description: Antifungal activity against Candida albicans ATCC 90028 assessed as time period for bacterial growth inhibition at 4 times MIC after 1 hr drug exposure. It is filed as functional. The procedure, abridged:
(§3)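 Inoculum of about 1 x 10^5 to 5 x 10^5 CFU/ml in MOPS-buffered RPMI (pH 7.0), shaken at 35°C and exposed to drug for 1 h. Cells then washed and centrifuged three times and resuspended in drug-free warm RPMI. Samples plated on SDA at 0, 2, 4, 8, 12, 24 and 48 h, with CFU counted after 48 h at 35°C. Run twice per isolate; values are means.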

Assay [7] deals with Candida albicans. Nature of the assay: Antifungal activity against Candida albicans isolate 2 by CLSI M27-A3 broth microdilution method. The assay is classed as functional. The procedure, abridged:
(§4)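 CLSI M27-A3 broth microdilution in RPMI 1640 buffered to pH 7.0 with MOPS. Starting inoculum 0.5 x 10^3 to 2.5 x 10^3 cells/ml, incubated at 35°C. MIC read as the lowest concentration giving >50% growth reduction versus control. Each isolate tested on at least three occasions.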

The subject of assay [8] is Candida parapsilosis. Nature of the assay: Antifungal activity against Candida parapsilosis isolate S by CLSI M27-A3 broth microdilution method. The following applies: Lodderomyces parapsilosis. It is filed as functional. The gist of the method: as §4
For assay [9], the system named is Nakaseomyces glabratus. Nature of the assay: Antifungal activity against Candida glabrata isolate 1 by CLSI M27-A3 broth microdilution method. It is filed as functional. The procedure, abridged:
as §4

The test system of assay [10] is Pichia kudriavzevii. Description: Antifungal activity against Candida krusei isolate 1 by CLSI M27-A3 broth microdilution method. It is filed as functional. The procedure, abridged:
as §4

For assay [11], the system named is Candida parapsilosis. Nature of the assay: Antifungal activity against Candida parapsilosis isolate 1 assessed as time period for bacterial growth inhibition at 16 times MIC after 1 hr drug exposure. It is filed as functional. The procedure, abridged: as §3
In assay [12] the test system is Candida albicans. Description: Increase in susceptibility to SDS in Candida albicans isolate 1 assessed as cell wall damage at 16 times MIC after 1 hr relative to control. The assay is classed as functional, organism-based. The procedure, abridged: (§5)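 Cells recovered 8 h after a 1-h drug exposure were grown in YPD with 1% glucose to exponential phase and adjusted to OD599 0.1. Undiluted culture and 10-fold serial dilutions were spotted onto YPD plates containing SDS (0.01 to 0.04%), then incubated 72 h at 30°C. Growth compared with unexposed control cells; triplicate.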

In assay [13] the test system is Candida parapsilosis. Nature of the assay: Increase in susceptibility to SDS in Candida parapsilosis isolate A assessed as cell wall damage at 16 times MIC after 1 hr relative to control. The assay is classed as functional, organism-based. The gist of the method:
as §5

Assay [14] deals with Pichia kudriavzevii. Nature of the assay: Increase in susceptibility to SDS in Candida krusei isolate ATCC 6258 assessed as cell wall damage at 16 times MIC after 1 hr relative to control. The assay is classed as functional, organism-based. The gist of the method: as §5
For assay [15], the system named is Candida albicans. Nature of the assay: Increase in susceptibility to calcofluor white in Candida albicans ATCC 90028 assessed as cell wall damage at MIC after 1 hr relative to control. It is filed as functional, organism-based. The procedure, abridged: (§6)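 Cells recovered 8 h after a 1-h drug exposure were grown to exponential phase in YPD with 1% glucose and adjusted to OD599 0.1. Undiluted and 10-fold serially diluted cultures were spotted onto YPD plates containing calcofluor white, then incubated at 30°C for 72 h. Growth compared with no-drug control cells; triplicate.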

For assay [16], the system named is Candida parapsilosis. Description: Increase in susceptibility to calcofluor white in Candida parapsilosis isolate 1 assessed as cell wall damage at MIC after 1 hr relative to control. It is filed as functional, organism-based. The procedure, abridged:
(§7)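 Candida given a 1-h anidulafungin pulse in MOPS-buffered RPMI 1640 (pH 7.0) at 35°C, washed three times by centrifugation, and regrown drug-free. Cells collected 8 h later, grown in YPD with 1% glucose to exponential phase, and set to OD599 0.1. Undiluted culture and 10-fold dilutions (4 µl) spotted on YPD plates with calcofluor white, then 30°C for 72 h. Triplicate; compared with no-drug cells.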

For assay [17], the system named is Nakaseomyces glabratus. Nature of the assay: Increase in susceptibility to calcofluor white in Candida glabrata isolate 1 assessed as cell wall damage at 4 times MIC after 1 hr relative to control. The assay is classed as functional, organism-based. The gist of the method:
as §6

The subject of assay [18] is Candida albicans. Nature of the assay: Increase in susceptibility to calcofluor white in Candida albicans isolate 1 assessed as cell wall damage at 16 times MIC after 1 hr relative to control. The assay is classed as functional, organism-based. The gist of the method:
as §6

In assay [19] the test system is Candida parapsilosis. Description: Increase in susceptibility to calcofluor white in Candida parapsilosis isolate 1 assessed as cell wall damage at 16 times MIC after 1 hr relative to control. The assay is classed as functional, organism-based. The gist of the method:
as §7

Assay [20] concerns Nakaseomyces glabratus. Nature of the assay: Antifungal activity against Candida glabrata isolate 1 assessed as cell wall damage at 4 times MIC by Transmission electron microscopy. It is filed as functional, organism-based. The procedure, abridged:
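Cells recovered 8 h after a 1-h drug exposure were grown on SDA for 24 h at 35°C. Colonies fixed at 4°C in 0.1 M cacodylate (pH 7.2) with 2% glutaraldehyde and 2% paraformaldehyde, ethanol-dehydrated and embedded in Lowicryl K4M. Thin sections examined by transmission EM.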

Assay [21] has as its system Nakaseomyces glabratus. Description: Inhibition of Candida glabrata isolate 1 adherence to human buccal epithelial cells at 4 times MIC after 1 hr by adherence assay relative to control. The assay is classed as functional, Epithelial cell. The procedure, abridged:
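Candida collected 8 h after a 1-h 4x MIC pulse and washout were grown on SDA for 24 h at 35°C. Buccal epithelial cells were pooled from three donors and washed in PBS. Cells (1 x 10^5/ml) were mixed 1:1 by volume with Candida (1 x 10^6/ml) and shaken 1 h at 37°C. Mixtures were filtered, washed, and Gram-stained, and Candida were counted per 100 epithelial cells. Run in duplicate on ≥2 occasions; Student's t test against unexposed controls.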

Assay [22] relates to Candida parapsilosis. Nature of the assay: Antifungal activity against Candida parapsilosis isolate 1 coincubated with mouse J774 macrophages assessed as macrophage induced bacterial cell killing at 4 times MIC (reference value: 22 +/- 12 %). The assay is classed as functional.
In assay [23] the test system is Nakaseomyces glabratus. Description: Antifungal activity against Candida glabrata assessed as time period for bacterial regrowth inhibition after 1 hr drug exposure. The assay is classed as functional.

In the case of `CCCCCOc1ccc(-c2ccc(-c3ccc(C(=O)N[C@H]4C[C@@H](O)[C@@H](O)NC(=O)[C@@H]5[C@@H](O)[C@@H](C)CN5C(=O)[C@H]([C@@H](C)O)NC(=O)[C@H]([C@H](O)[C@@H](O)c5ccc(O)cc5)NC(=O)[C@@H]5C[C@@H](O)CN5C(=O)[C@H]([C@@H](C)O)NC4=O)cc3)cc2)cc1` [ANIDULAFUNGIN] ({pTerphenylCO(4''-OnC5H11)}-[Orn(4R-OH,5R-OH)]T[Hyp][hTyr(3S-OH,4S-OH)]T[Pro(3S-OH,4S-Me)]; lactam 1-C), the log reduction in the assay on Candida albicans [1] came out at 0.89 log CFU/ml; in the assay with Nakaseomyces glabratus [2], 3.44 log CFU/ml; in the assay with Nakaseomyces glabratus [3], 2.76 log CFU/ml; in the assay with Candida parapsilosis [4], 0.81; in the assay with Candida parapsilosis [5] it was 2.17. In addition, the Time in the assay with Candida albicans [6] is 8 h; with Candida parapsilosis [11] it was 8 h; in the assay with Nakaseomyces glabratus [23], “>=12 hr”. For the same molecule, the MIC against Candida albicans [7] was 0.03 µg/mL (≈ 0.0263 µM); with Candida parapsilosis [8], 1 µg/mL (≈ 0.877 µM); against Nakaseomyces glabratus [9], 0.06 µg/mL (≈ 0.0526 µM); against Pichia kudriavzevii [10], 0.03 µg/mL (≈ 0.0263 µM). The result in the assay on Candida albicans [12], in the assay on Candida parapsilosis [13], in the assay with Pichia kudriavzevii [14], in the assay on Candida albicans [15], in the assay with Candida parapsilosis [16] and in the assay on Nakaseomyces glabratus [17] was Active. Also, the result in the assay with Candida albicans [18], in the assay with Candida parapsilosis [19] and in the assay with Nakaseomyces glabratus [20] was Active. For the same molecule, the “inhibition (INH)” value in the assay with Nakaseomyces glabratus [21] was 62%; with Candida parapsilosis [22], 27%.
